Experimental data published in ChEMBL document CHEMBL1157731, “Novel KCNQ2/Q3 agonists as potential therapeutics for epilepsy and neuropathic pain” (J Med Chem, 2010).

Columns and labels:
[1] = target: Substance-P receptor (Homo sapiens) (UniProt P25103); experiment: Displacement of [125I]BH-SP from NK1 receptor in human U373MG cells at 10 uM; assay type: cell-based; details: U-373MG ATCC
[2] = target: T1, Adenosine receptor A1 (Homo sapiens) (UniProt P30542); experiment: Displacement of [3H]CCPA from human recombinant adenosine A1 receptor expressed in CHO cells at 10 uM; assay type: cell-based
T1 sequence (whole entry): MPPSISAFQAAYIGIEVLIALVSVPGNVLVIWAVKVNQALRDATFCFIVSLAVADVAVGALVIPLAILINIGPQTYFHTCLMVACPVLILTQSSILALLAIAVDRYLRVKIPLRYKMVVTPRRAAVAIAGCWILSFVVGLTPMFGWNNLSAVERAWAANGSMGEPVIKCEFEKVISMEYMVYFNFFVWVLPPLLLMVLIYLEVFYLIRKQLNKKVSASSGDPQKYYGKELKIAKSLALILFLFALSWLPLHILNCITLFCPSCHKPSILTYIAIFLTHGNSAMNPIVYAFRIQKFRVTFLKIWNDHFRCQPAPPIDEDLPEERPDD

[3] = target: Adenosine receptor A2a (Homo sapiens) (UniProt P29274); experiment: Displacement of [3H]CGS21680 from human recombinant adenosine A2A receptor expressed in HEK293 cells at 10 uM; assay type: cell-based
Adenosine receptor A2a (Homo sapiens), sequence (P29274 whole entry): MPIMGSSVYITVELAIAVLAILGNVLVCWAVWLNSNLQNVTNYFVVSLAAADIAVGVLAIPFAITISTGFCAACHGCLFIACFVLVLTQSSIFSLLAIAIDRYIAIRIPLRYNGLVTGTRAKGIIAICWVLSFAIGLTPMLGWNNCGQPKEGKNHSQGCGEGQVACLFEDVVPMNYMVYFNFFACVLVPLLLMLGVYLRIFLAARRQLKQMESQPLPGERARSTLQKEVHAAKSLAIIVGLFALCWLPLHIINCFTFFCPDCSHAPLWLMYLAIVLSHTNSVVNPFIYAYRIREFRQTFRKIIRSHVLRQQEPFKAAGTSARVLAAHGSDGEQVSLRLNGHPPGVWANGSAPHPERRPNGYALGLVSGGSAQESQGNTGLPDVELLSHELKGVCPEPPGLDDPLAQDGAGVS

[4] = target: 5-hydroxytryptamine receptor 1B (Homo sapiens) (UniProt P28222); experiment: Displacement of radioligand from 5HT1B receptor at 10 uM by displacement assay
5-hydroxytryptamine receptor 1B (Homo sapiens), sequence (P28222 whole entry): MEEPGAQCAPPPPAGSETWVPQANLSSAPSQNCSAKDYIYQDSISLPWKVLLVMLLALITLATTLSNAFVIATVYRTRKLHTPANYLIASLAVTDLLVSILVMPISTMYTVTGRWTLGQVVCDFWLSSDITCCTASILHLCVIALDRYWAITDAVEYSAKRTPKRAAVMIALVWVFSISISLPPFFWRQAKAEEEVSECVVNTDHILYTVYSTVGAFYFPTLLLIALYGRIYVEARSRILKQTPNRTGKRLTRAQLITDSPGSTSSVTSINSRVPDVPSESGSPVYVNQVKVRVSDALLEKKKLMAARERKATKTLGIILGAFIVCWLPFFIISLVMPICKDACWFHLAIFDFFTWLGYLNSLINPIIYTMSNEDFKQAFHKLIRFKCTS

[5] = target: Voltage-gated potassium channel, KQT; KCNQ2(Kv7.2)/KCNQ3(Kv7.3) (Homo sapiens, UniProt O43525+O43526); experiment: Activation of KCNQ2/KCNQ3 expressed in CHO cells by isotopic efflux assay; assay type: cell-based
Voltage-gated potassium channel, KQT; KCNQ2(Kv7.2)/KCNQ3(Kv7.3), sequence (O43526 whole entry): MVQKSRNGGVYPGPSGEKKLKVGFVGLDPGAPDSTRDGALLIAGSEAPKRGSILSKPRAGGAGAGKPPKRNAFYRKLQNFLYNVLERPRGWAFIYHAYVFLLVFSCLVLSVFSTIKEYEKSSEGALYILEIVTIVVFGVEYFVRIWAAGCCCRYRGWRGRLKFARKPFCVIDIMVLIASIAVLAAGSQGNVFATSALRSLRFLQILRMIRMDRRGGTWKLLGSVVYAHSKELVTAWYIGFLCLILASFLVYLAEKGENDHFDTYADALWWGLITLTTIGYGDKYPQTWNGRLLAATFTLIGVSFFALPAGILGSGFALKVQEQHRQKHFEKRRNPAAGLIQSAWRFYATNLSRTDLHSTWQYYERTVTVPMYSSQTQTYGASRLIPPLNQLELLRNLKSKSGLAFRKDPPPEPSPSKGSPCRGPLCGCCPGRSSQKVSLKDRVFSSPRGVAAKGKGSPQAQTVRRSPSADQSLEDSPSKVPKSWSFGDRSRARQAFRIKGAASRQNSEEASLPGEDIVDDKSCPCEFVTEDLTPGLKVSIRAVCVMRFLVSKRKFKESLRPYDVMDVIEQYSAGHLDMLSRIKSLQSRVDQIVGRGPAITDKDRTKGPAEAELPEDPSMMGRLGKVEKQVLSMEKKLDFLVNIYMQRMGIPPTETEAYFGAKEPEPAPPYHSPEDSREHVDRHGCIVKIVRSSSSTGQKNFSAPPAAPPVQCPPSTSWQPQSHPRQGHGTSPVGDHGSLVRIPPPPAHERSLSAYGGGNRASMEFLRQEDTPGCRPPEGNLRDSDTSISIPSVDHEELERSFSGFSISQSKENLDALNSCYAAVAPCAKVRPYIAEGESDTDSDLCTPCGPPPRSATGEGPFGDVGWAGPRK
Voltage-gated potassium channel, KQT; KCNQ2(Kv7.2)/KCNQ3(Kv7.3), sequence (O43525 whole entry): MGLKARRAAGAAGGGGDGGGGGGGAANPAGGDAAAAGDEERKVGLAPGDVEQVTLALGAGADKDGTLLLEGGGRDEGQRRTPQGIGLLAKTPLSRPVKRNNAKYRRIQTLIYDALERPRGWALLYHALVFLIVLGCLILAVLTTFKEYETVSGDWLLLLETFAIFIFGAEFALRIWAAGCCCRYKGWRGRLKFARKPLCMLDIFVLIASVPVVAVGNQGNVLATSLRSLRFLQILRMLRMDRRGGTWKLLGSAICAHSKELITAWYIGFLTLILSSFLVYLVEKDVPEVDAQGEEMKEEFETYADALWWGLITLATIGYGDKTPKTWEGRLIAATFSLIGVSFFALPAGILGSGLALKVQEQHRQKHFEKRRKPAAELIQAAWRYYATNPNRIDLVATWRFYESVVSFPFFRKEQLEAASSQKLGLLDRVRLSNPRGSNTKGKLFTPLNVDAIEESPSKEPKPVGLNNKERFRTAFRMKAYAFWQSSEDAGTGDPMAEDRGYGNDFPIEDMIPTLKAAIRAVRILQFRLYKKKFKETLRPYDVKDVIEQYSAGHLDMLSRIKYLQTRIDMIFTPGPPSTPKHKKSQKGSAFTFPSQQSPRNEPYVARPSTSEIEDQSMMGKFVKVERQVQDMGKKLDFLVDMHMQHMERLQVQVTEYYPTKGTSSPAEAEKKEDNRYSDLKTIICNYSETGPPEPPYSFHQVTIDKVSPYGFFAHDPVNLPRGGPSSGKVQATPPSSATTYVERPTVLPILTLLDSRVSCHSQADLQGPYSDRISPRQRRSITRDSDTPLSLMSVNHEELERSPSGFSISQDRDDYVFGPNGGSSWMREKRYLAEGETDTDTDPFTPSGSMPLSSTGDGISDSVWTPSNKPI
In short: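 86Rb+ flux in K+-channel-expressing cells loaded by culture in 86RbCl, then washed in EBSS. Preincubated with drug (0.01-30 μM in EBSS), then efflux stimulated by submaximal KCl (generally 7-20 mM) with drug still present. Supernatant and SDS lysate counted by Cherenkov. Percent efflux normalized to high-KCl (generally 30-135 mM) maximum. EC50 from eight-point half-log curves; mean of 2-4 determinations ± SEM.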

Rattus norvegicus [6] = experiment: Anticonvulsant activity in po dosed Sprague-Dawley rat assessed as inhibition of pentylenetetrazole-induced seizure treated 30 mins before PTZ challenge; assay type: functional, organism-based
In short: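 Male Sprague-Dawley rats received compound po in 0.5% methylcellulose (1 mL/kg) 30 min before PTZ 85 mg/kg sc. Latency to tonic-clonic seizure timed from PTZ injection. No seizure within 15 min scored as protected (latency 15 min). EC50 derived from latency scores.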

[7] = target: T2, Alpha-2A adrenergic receptor (Homo sapiens) (UniProt P08913); experiment: Displacement of radioligand from alpha 2 adrenergic receptor at 10 uM
T2 sequence (whole entry): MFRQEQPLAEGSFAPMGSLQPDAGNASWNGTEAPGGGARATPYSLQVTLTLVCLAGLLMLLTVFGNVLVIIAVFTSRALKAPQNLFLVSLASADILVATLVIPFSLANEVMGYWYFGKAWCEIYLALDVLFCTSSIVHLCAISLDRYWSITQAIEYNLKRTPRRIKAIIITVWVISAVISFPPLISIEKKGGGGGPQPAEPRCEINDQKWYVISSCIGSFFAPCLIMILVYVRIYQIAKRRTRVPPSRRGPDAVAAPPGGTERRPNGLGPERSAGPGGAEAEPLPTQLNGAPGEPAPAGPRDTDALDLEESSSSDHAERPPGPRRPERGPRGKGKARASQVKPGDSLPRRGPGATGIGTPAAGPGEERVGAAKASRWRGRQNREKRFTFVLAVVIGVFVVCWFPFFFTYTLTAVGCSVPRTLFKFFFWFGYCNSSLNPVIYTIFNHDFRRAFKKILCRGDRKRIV

[8] = target: Beta-1 adrenergic receptor (Homo sapiens) (UniProt P08588); experiment: Displacement of [3H](-)CGP12177 from human recombinant beta 1 adrenergic receptor expressed in HEK293 cells at 10 uM; assay type: cell-based
Beta-1 adrenergic receptor (Homo sapiens), sequence (P08588 whole entry, looked up): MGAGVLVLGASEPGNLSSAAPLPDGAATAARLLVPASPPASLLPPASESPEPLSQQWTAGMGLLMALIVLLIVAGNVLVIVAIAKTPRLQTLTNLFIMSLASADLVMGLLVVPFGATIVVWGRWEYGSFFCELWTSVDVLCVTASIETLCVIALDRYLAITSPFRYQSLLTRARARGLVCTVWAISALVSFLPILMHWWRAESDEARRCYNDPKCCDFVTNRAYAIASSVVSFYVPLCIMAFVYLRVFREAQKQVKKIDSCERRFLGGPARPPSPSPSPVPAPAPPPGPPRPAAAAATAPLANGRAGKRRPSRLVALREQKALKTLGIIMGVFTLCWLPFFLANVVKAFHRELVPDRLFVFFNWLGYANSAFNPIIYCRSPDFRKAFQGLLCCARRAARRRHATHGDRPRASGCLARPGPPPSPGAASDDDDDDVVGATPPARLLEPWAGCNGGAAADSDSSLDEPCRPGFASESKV

[9] = target: D(1A) dopamine receptor (Homo sapiens) (UniProt P21728); experiment: Displacement of radioligand from dopamine D1 receptor at 10 uM
D(1A) dopamine receptor (Homo sapiens), sequence (P21728 whole entry): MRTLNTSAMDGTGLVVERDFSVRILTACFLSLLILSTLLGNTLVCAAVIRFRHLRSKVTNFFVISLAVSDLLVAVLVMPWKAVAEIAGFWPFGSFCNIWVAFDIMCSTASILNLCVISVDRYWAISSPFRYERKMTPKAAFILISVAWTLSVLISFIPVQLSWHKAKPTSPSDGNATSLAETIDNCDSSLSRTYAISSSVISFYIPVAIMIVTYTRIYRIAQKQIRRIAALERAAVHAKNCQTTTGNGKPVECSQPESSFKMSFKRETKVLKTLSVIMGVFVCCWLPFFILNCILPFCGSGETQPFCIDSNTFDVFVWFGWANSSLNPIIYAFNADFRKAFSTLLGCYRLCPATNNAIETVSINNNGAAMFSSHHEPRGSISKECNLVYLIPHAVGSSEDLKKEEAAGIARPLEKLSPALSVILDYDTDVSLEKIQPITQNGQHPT

[10] = Displacement of radioligand from NMDA receptor at 10 uM
[11] = target: T3, Muscarinic acetylcholine receptor M1 (Homo sapiens) (UniProt P11229); experiment: Displacement of radioligand from muscarinic M1 receptor at 10 uM
T3 sequence (whole entry): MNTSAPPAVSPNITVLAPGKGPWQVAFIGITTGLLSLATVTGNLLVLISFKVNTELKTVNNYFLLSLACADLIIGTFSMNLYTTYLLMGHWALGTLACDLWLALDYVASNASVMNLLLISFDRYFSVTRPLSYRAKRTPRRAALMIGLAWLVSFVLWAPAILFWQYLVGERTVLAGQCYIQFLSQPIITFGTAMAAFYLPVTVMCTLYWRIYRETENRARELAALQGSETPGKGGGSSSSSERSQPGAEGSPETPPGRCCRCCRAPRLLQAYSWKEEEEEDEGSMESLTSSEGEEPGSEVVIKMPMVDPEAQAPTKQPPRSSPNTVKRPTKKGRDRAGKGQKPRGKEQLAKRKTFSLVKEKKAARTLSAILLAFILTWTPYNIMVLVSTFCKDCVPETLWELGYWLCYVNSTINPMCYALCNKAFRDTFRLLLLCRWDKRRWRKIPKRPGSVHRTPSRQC

[12] = target: Sodium-dependent serotonin transporter (Homo sapiens) (UniProt P31645); experiment: (§1) Binding affinity to SERT at 10 uM by displacement assay
Sodium-dependent serotonin transporter (Homo sapiens), sequence (P31645 whole entry, looked up): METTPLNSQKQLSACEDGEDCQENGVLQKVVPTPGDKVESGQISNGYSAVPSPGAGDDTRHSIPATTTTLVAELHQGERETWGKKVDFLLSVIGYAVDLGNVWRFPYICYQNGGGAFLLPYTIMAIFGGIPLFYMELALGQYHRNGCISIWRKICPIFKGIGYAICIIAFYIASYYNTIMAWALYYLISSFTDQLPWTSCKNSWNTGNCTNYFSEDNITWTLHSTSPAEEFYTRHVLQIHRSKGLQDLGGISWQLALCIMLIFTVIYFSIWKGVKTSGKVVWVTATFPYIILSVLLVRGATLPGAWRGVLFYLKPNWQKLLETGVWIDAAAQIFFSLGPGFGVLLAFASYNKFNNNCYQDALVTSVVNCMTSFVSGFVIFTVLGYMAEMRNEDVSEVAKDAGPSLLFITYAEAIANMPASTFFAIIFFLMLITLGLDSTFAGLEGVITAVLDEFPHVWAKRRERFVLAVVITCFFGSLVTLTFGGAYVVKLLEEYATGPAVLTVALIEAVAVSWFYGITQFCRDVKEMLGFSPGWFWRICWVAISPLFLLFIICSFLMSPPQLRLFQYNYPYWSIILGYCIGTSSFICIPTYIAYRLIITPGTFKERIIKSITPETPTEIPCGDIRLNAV

[13] = target: Sodium-dependent serotonin transporter (Homo sapiens) (UniProt P31645); experiment: as §1; remark: listed apart in the source
Rattus norvegicus [14] = organism: Rattus norvegicus; experiment: Displacement of [3H]DTG from sigma opioid receptor in rat cerebral cortex; assay type: tissue-based
[15] = Binding affinity to vasopressin V1 receptor at 10 uM by displacement assay
[16] = target: T4, B2 bradykinin receptor (Homo sapiens) (UniProt P30411); experiment: Displacement of [3H]bradykinin from human recombinant bradykinin B2 receptor expressed in CHO cells; assay type: cell-based
T4 sequence (whole entry): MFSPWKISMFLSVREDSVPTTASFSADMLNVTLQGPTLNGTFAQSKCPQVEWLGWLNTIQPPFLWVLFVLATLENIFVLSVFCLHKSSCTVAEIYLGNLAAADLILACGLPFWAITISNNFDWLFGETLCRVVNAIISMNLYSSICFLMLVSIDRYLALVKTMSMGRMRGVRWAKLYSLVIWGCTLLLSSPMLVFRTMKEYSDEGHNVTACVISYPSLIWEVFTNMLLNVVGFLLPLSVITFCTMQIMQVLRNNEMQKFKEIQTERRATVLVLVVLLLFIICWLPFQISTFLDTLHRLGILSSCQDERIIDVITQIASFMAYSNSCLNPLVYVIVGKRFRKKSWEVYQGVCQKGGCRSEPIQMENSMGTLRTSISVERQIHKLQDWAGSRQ

Substance-P receptor (Homo sapiens), sequence (P25103 whole entry): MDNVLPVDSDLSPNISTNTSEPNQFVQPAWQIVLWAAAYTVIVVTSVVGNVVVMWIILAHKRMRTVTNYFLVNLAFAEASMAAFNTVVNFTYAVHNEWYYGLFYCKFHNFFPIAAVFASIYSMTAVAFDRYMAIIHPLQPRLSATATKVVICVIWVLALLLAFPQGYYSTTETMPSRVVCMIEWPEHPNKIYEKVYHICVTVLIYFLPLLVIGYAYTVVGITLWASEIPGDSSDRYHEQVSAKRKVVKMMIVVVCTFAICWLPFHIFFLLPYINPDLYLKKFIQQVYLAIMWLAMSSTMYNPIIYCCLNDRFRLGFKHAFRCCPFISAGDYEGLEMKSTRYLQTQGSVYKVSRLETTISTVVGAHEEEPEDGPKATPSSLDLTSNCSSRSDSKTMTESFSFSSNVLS

| Activity [1] [%] | Activity [2] [%] | Activity [3] [%] | Activity [4] [%] | EC50 [5] [nM] | Activity [7] [%] | Activity [8] [%] | Activity [9] [%] | Activity [10] [%] | Activity [11] [%] | Activity [12] [%] | Activity [13] [%] | Activity (Rattus norvegicus [14]) [%] | Activity [15] [%] | Activity [16] [%] | SMILES | EC50 (Rattus norvegicus [6]) [mg/kg] |
| --- | --- | --- | --- | --- | --- | --- | --- | --- | --- | --- | --- | --- | --- | --- | --- | --- |
| 21 | 0 | 12 | 0 | 44 | 0 | 0 | 0 | 0 | 34 | 20 | 50 | 0 | 22 | 49 | Cn1/c(=N/NC(=O)CC2CCCC2)sc2cc(OC(F)(F)F)ccc21 | 7.5 |
| 10 | 11 | 10 | 0 | 95 | 0 | 11 | 0 | 0 | 21 | 14 | 16 | 19 | 0 | 0 | CC(C)OC(=O)N/N=c1\sc2cc(OC(F)(F)F)ccc2n1C | 2.6 |
| 0 | 0 | 0 | 0 | 49 | 0 | 0 | 0 | 0 | 0 | 0 | 20 | 0 | 12 | 0 | Cn1/c(=N/NC(=O)CC(C)(C)C)sc2cc(OC(F)(F)F)ccc21 | 3.8 |
